# mIAP inh – blocks mouse intestinal alkaline phosphatase | purified mouse IAP, CDP-Star luminescence, 30 min | inhibition, % at 10 µM | hit rate 0.2% among 330,000;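 active = inhibition of at least 40% at 10 µM in the primary screen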;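 note: plate controls were DMSO with enzyme for no effect and no enzyme wells for full effect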
# hIAP inh – blocks human intestinal alkaline phosphatase; purified IAP, CDP-Star luminescence, 30 min; inhibition, % at 10 µM; hit rate 0.12% among 330,000;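 active = inhibition reaching a set limit with compound at 10 µM in the primary screen, cut at about 35% in these data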;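 note: plate controls were DMSO wells with enzyme for no effect and no-enzyme buffer wells for full effect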
# Target sequence (P09923 whole entry, looked up): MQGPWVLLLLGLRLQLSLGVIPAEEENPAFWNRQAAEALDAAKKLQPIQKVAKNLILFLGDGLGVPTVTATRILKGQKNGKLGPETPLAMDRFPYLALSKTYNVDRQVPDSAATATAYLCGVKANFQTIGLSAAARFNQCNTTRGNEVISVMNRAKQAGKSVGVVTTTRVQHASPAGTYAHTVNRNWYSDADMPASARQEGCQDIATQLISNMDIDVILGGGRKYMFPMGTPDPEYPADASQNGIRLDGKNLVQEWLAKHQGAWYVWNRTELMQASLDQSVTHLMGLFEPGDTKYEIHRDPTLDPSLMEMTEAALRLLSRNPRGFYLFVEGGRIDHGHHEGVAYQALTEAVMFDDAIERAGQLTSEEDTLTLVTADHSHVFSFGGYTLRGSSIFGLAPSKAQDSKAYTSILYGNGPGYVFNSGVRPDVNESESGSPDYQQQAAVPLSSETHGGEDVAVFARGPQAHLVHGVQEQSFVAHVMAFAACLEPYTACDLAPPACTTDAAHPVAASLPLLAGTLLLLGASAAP
# hIAP act – human IAP activation. P09923. purified human IAP, CDP-Star luminescence, 30 min; stronger effect = higher value; 1 = vehicle-only enzyme, 0 = enzyme-free background. activation factor at 10 µM. hit rate 0.16% among 330,000;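 active = activation factor of the enzyme at least 2-fold when tested at 20 µM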
# bIAP inh – blocks bovine intestinal alkaline phosphatase activity | 190,000 tested, under 10 active | inhibition, % at 20 µM | purified bovine IAP, CDP-star luminescence, 30 min;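 active = over 50% inhibition of intestinal alkaline phosphatase at 20 µM in the single-dose screen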
#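 test system = bovine IAP enzyme | medium = DEA buffer 100 mM, pH 9.8, with MgCl2 1.0 mM, ZnCl2 0.02 mM | detection = luminescence | dosing = single compound dose of 20 µM, 2% DMSO final | incubation = 30 min reaction at room temperature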
# bIAP activator – intestinal alkaline phosphatase (bovine) activation; purified bovine IAP, CDP-star luminescence, 30 min; stronger effect = higher value; fold of DMSO-control signal, blank-subtracted; activation factor at 20 µM; hit rate 0.17% among 200,000;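 active = activation factor of 2 or more at 20 µM, a signal rise over negative controls twice the positive control's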
# mIAP act – increases mouse intestinal alkaline phosphatase activity; muIAP, CDP-Star luminescence, 30 min; stronger effect = higher value; 1 = vehicle-only enzyme signal, 0 = enzyme-free wells; activation factor at 10 µM; hit rate 0.24% among 330,000; AID 2805;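 active = activation factor of at least 2 at 20 µM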
#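 System: mouse IAP enzyme. Reagent: CDP-Star chemiluminescent phosphatase substrate. Benchmarks: DMSO wells, no-enzyme wells. Times: 30 min enzyme-substrate-compound incubation at room temperature. Detection: luminescence from enzymatic CDP-Star hydrolysis. Doses: test compounds delivered from DMSO solution.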
# hIAP act conf – human IAP activation confirmation. shares compounds with hIAP act. purified IAP, CDP-Star luminescence, 30 min; stronger effect = lower value. activation (%Activity, negative = activation), % at 8.3 µM. hit rate 10% among 880;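 active = at least twofold enzyme activation in any of six single-dose repeats, which the averaged readout prints as negative percent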
# The depositor's hits bear a star; i = inactive; x = no result given. A selection: hits, their analogues and other compounds. The true share with any hit is near 0.79%.
SMILES,mIAP inh,hIAP inh,hIAP act,bIAP inh,bIAP activator,mIAP act,hIAP act conf
CCOC(=O)c1ccc(NC(=O)c2nc[nH]c2C(=O)NCCCCCNC(=O)OC(C)(C)C)cc1,-6.6,-128.5,2.29*,x,x,1.07,7.1
Cc1csc(NC(=O)c2nn(C)c(C)c2[N+](=O)[O-])n1,-3.2,4.9,0.951,5.3,0.9,1.03,x
COCCCN(C(=O)c1cc(Cl)nc2ccccc12)c1c(N)n(Cc2ccccc2)c(=O)[nH]c1=O,6.5,0.9,0.991,x,x,0.935,x
N#C/C(=C/c1ccc(O)c(O)c1)c1nc2ccccc2[nH]1,35.7,58.2*,0.418,x,x,0.643,4.1
COc1ccc(C(=O)NC(=S)NNC(=O)c2ccc(NC(C)=O)cc2)cc1Br,16.6,-110.2,2.1*,-39.1,1.4,0.834,1.9
Cc1ccc(C)c(NCC(=O)NNC(=S)Nc2ccccc2)c1,15.8,-103.0,2.03*,-16.0,1.2,0.842,-38.7
OCC[C@H]1C[C@H](O)[C@@H](O)[C@@]2(CCc3ccccc3O2)O1,1.6,-6.5,1.06,x,x,0.984,x
CC1=NN(c2ccccc2)C(=O)/C1=C\C=C1/N(C)c2ccccc2C1(C)C,35.6,32.7,0.673,-7.2,1.1,0.644,x
COc1cccc(NC(=O)COC(=O)/C=C/c2c(C)nn(-c3ccccc3)c2C)c1,-12.0,17.6,0.824,x,x,1.12,x
CCCCNC(=O)CCC(=O)NNc1nc2ccccc2c2nc(C)nn12,21.7,-153.5,2.54*,22.2,0.8,0.783,8.4
C=CCn1c(CNS(=O)(=O)c2ccc(Cl)cc2)n[nH]c1=S,16.5,41.5*,0.585,x,x,0.835,-26.4
Cc1ccc(C(=O)N(NC2=NS(=O)(=O)c3ccccc32)S(=O)(=O)c2ccc(C)cc2)cc1,-2.2,-137.4,2.37*,1.7,1,1.02,-26.5
O=C(CCN1CCN(Cc2ccccc2)CC1)NNC(=O)Nc1cccc(C(F)(F)F)c1,4.5,-101.6,2.02*,x,x,0.955,-0.1
COc1cccc(/C=N/NC(=O)c2cc(-c3cccn3C)n[nH]2)c1O,35.9,-144.8,2.45*,-2.0,1,0.641,-1.2
O=C(/C=C/c1ccc(O)cc1)c1ccc(NC2=C(N3CCCCC3)C(=O)c3ccccc3C2=O)cc1,29.1,35.3*,0.647,35.1,0.6,0.709,0.0
CC(C)(C)c1ccc(OC(=O)c2cccnc2)cc1,-4.2,-4.6,1.05,6.4,0.9,1.04,x
N#Cc1ccc(/C=N/NC(=S)Nc2ccc(S(=O)(=O)N3CCOCC3)cc2)cc1,16.7,-0.4,1,x,x,0.833,x
CC(C)(C)N/N=C/c1c(O)n(-c2ccc(Cl)cn2)c(=O)c2ccccc12,0.4,-103.2,2.03*,-5.9,1.1,0.996,-93.3*
O=C(CCNS(=O)(=O)c1ccc(Cl)cc1)NCc1cccs1,-26.9,-0.5,1,25.4,0.7,1.27,x
CN1CCN(CCNC(=O)Cn2c(=O)c3cccn3c3ccc(F)cc32)CC1,7.1,38.6*,0.614,x,x,0.929,35.4
O=C(COC(=O)CNC(=O)c1ccccc1)Nc1ccc(Cl)cn1,-2.2,-18.2,1.18,x,x,1.02,x
N#Cc1cc(Oc2ccc3ccccc3c2)c(-n2nnc3ccccc32)cc1C#N,2.8,13.3,0.867,25.3,0.7,0.972,x
CN(Cc1ccccc1)C(=O)c1[nH]cnc1C(=O)Nc1ccc(Cl)cc1,3.3,-45.9,1.46,x,x,0.967,x
CCOc1cccc(-c2nc(C(N)=O)c3[nH]c(=O)n(-c4cccc(Cl)c4)c3n2)c1O,19.9,-296.5,3.96*,-13.2,1.1,0.801,-74.5*
COc1cc(/C=C2/C(=O)NN(c3cccc(Cl)c3)C2=O)cc(OC)c1O,23.2,49.9*,0.501,x,x,0.768,9.1
SMILES,mIAP inh,hIAP inh,hIAP act,bIAP inh,bIAP activator,mIAP act,hIAP act conf
CCCCC1CCC(C(=O)N(CC(C)C)c2c(N)n(Cc3ccccc3)c(=O)[nH]c2=O)CC1 (stereo unspecified),-1.4,-0.7,1.01,x,x,1.01,x
Cc1cccc(NC(=O)c2cc(-c3cc(C)c(C)cc3O)n[nH]2)c1,-1.6,-77.6,1.78,x,x,1.02,x
CCOc1ccc(CN(C)C(=O)c2cccc(S(=O)(=O)N3CCCC3)c2)cc1OC,6.3,13.5,0.865,x,x,0.937,x
CCn1c(C)nc2cc(C(=O)N/N=C/c3ccccc3)ccc21,7.6,9.4,0.906,5.2,0.9,0.924,x
CCOC(=O)/C(=N\Nc1ccc(OC)cc1)c1csc(Nc2ccccc2)n1,9.9,38.8*,0.612,23.4,0.8,0.901,-1.5
CC1(C)Cc2c(cnn2-c2ccc(F)cc2)C(NC(=O)C2=NNC(=O)CC2)C1 (stereo unspecified),1.6,3.0,0.97,x,x,0.984,x
O=c1c2c(-c3cccs3)csc2ncn1-c1ccc(Br)cc1,13.6,61.0*,0.39,5.8,0.9,0.864,-112.5*
CC(=O)Nc1ccc(Nc2ncnc3c2cnn3-c2ccccc2)cc1,8.3,5.8,0.942,-4.0,1,0.917,x
CC(=O)Nc1ccc(NC(=O)C2CC(=O)N(C(C)C)C2)cc1 (stereo unspecified),10.5,36.8*,0.632,x,x,0.895,19.9
NC(=S)N/N=C/c1cccc(O)c1O,-2.3,-115.2,2.15*,-28.0,1.3,1.02,5.2
N#Cc1ccc(OCC(=O)N2CCN(c3ccc(C(F)(F)F)cn3)CC2)cc1,-6.6,-12.2,1.12,x,x,1.07,x
Cc1c(C(=O)CN2CCCC(C)(C)C2)c2ccccc2n1C,8.0,13.8,0.862,x,x,0.92,x
CN(Cc1ccccc1)C(=O)Nc1ccc(Cl)cc1,-3.5,-101.9,2.02*,x,x,1.03,-58.7*
CCNS(=O)(=O)c1ccc2c(c1)NCC2,-5.6,3.1,0.969,4.3,1,1.06,x
O=C1c2c(O)cc(O)cc2O[C@H](c2ccc(O)cc2)[C@H]1O,11.3,-2.7,1.03,x,x,0.887,x
CC1CC(C)CN(C(=O)COC(=O)c2nn(C)c(=O)c3ccccc23)C1 (stereo unspecified),15.1,-0.3,1,x,x,0.849,x
Cc1cc(-n2c(SCC(=O)Nc3ccc(F)c(F)c3)nc3n[nH]c(C)c3c2=N)ccc1Cl,-13.5,-107.3,2.07*,x,x,1.14,-39.9
COc1ccc(CCNC(=O)c2cc(-c3ccc(C)c(C)c3O)n[nH]2)cc1OC,-8.3,-91.4,1.91,-37.2,1.4,1.08,x
CC(=O)Nc1ccc(S(=O)(=O)N2CCN(S(=O)(=O)N3CCOCC3)CC2)cc1,-11.1,-14.7,1.15,x,x,1.11,x
COc1cccc(/C(N)=N/OC(=O)Cc2ccccc2[N+](=O)[O-])c1,4.0,-4.0,1.04,1.7,1,0.96,x
CCN(C[C@H]1N[C@@](CC)(C(=O)OC)[C@H]2C(=O)N(C)C(=O)[C@@H]12)C(=O)Nc1ccc(C)cc1,3.3,7.1,0.929,x,x,0.967,x
CN1CCN(C(CNS(=O)(=O)c2ccc([N+](=O)[O-])cc2)c2ccc(F)cc2)CC1 (stereo unspecified),9.3,7.8,0.922,x,x,0.907,x
C=CCN1C(=O)C2(NNc3ccccc3O2)c2ccccc21 (stereo unspecified),-6.0,i,6.66*,-286.0,3.9*,1.06,-92.8*
Oc1c(N=Nc2ccccc2)sc2ccccc12,32.3,38.3*,0.617,x,x,0.677,14.0

# Compound activity from PubChem BioAssay.
